Measured values: ChEMBL document CHEMBL1145079, “Receptor-mediated targeting of a photosensitizer by its conjugation to gonadotropin-releasing hormone analogues” (J Med Chem, 2003)

Experiments:
Type in all cases: functional
Rattus norvegicus [1] = test: Serum LH releasing potency in vivo after intraperitoneal administration in rats at 10 h
Procedure, shortened: (§1)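 Blood was drawn by cardiac puncture under light ether anaesthesia at each time point. Serum LH was measured by double-antibody RIA against the LH-RP-3 reference, with three dilutions per serum. Values are mean ± SEM of five rats per group; the experiment was repeated twice more.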

Rattus norvegicus [2] = test: Serum LH releasing potency in vivo after intraperitoneal administration in rats at 24 h; procedure, shortened: as §1
Rattus norvegicus [3] = test: Serum LH releasing potency in vivo after intraperitoneal administration in rats at 3 h; procedure, shortened: as §1
Rattus norvegicus [4] = test: Serum LH releasing potency in vivo after intraperitoneal administration in rats at 6 h; procedure, shortened: as §1
Rattus norvegicus [5] = test: Serum LH releasing potency in vivo after intraperitoneal administration in rats at 0 h; procedure, shortened: as §1
Rattus norvegicus [6] = test: Serum LH releasing potency in vivo after intraperitoneal administration in rats at 1.5 h; procedure, shortened: as §1
Rattus norvegicus [7] = species on record: Rattus norvegicus; test: LH releasing activity in rat
Procedure, shortened: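 Fifteen-week-old female Wistar-derived rats (220–250 g), given 2 nmol/rat ip in 0.5 mL PBS. Blood drawn by cardiac puncture under light ether anesthesia at set times (1.5–24 h). Serum LH measured by double-antibody RIA at three dilutions per sample. Five rats per group; mean ± SEM.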

Structure (SMILES) | Activity (Rattus norvegicus [1]) [ng/mL] | Activity (Rattus norvegicus [2]) [ng/mL] | Activity (Rattus norvegicus [3]) [ng/mL] | Activity (Rattus norvegicus [4]) [ng/mL] | Activity (Rattus norvegicus [5]) [ng/mL] | Activity (Rattus norvegicus [6]) [ng/mL] | ED50 (Rattus norvegicus [7]) [µM]
CC(C)C[C@H](NC(=O)[C@H](CCCCN)NC(=O)[C@H](Cc1ccc(O)cc1)NC(=O)[C@H](CO)NC(=O)[C@H](Cc1c[nH]c2ccccc12)NC(=O)[C@H](Cc1c[nH]cn1)NC(=O)[C@@H]1CCC(=O)N1)C(=O)N[C@@H](CCCN=C(N)N)C(=O)N1CCC[C@H]1C(=O)NCC(N)=O | 1.12 | 0.34 | 21.92 | 2.94 | 0.53 | 72.5 | –
C=CC1=C(C)c2cc3[nH]c(cc4nc(cc5[nH]c(cc1n2)c(C)c5CCC(=O)O)C(CCC(=O)NCCCC[C@@H](NC(=O)[C@H](Cc1ccc(O)cc1)NC(=O)[C@H](CO)NC(=O)[C@@H](Cc1c[nH]c2ccccc12)NC(=O)[C@@H](Cc1ccccc1)NC(=O)[C@H]1CCC(=O)N1)C(=O)N[C@@H](CC(C)C)C(=O)N[C@@H](CCCN=C(N)N)C(=O)N1CCC[C@H]1C(=O)NCC(N)=O)=C4C)c(C)c3C=C | – | – | – | – | – | – | 1.8
C=CC1=C(C)c2cc3[nH]c(cc4nc(cc5[nH]c(cc1n2)c(C)c5CCC(=O)O)C(CCC(=O)NCCCC[C@@H](NC(=O)[C@H](Cc1ccc(O)cc1)NC(=O)[C@H](CO)NC(=O)[C@H](Cc1c[nH]c2ccccc12)NC(=O)[C@H](Cc1c[nH]cn1)NC(=O)[C@@H]1CCC(=O)N1)C(=O)N[C@@H](CC(C)C)C(=O)N[C@@H](CCCN=C(N)N)C(=O)N1CCC[C@H]1C(=O)NCC(N)=O)=C4C)c(C)c3C=C | 2.9 | 0.88 | 11.57 | 8.1 | 0.53 | 10.64 | –
